Holding throughout (assay type): cell-based
Assay [1] concerns the target T1, Integrin alpha-4/beta-7 (Mus musculus) (UniProt Q00651+P26011). The experiment in a line: Inhibition of alpha4beta7 assessed as inhibition of Mn(2+)-activated adhesion of mouse TK-1 T cells to mouse MAdCAM-1 at 100 uM incubated for 1 hr by cell adhesion assay. In outline:
(§1)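 TK-1 cells (mouse AKR/Cum α4β7+/α4β1− CD8 T lymphoma), grown at 37 °C in RPMI 1640 with 10% FCS and 0.05 mM β-mercaptoethanol, were washed and held 1 h at room temperature in HBSS/10 mM Hepes with peptide. They were then activated with 2 mM MnCl₂ and added at 10⁶ cells/well to glass slides coated with mouse MAdCAM-1-Fc (10 μg/ml, FBS-blocked). Adhesion ran 30 min.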

For assay [2], the target named is T1, Integrin alpha-4/beta-7 (Mus musculus). The experiment in a line: Inhibition of alpha4beta7 assessed as inhibition of Mn(2+)-activated adhesion of mouse TK-1 T cells to mouse MAdCAM-1 at 50 uM incubated for 1 hr by cell adhesion assay. Summed up: as §1
For assay [3] the target is unchanged. The experiment in a line: Inhibition of alpha4beta7 assessed as inhibition of Mn(2+)-activated adhesion of mouse TK-1 T cells to mouse MAdCAM-1 at <5 to 10 uM incubated for 1 hr by cell adhesion assay. In outline:
as §1

Assay [4] has the same target. The experiment in a line: Inhibition of alpha4beta7 assessed as inhibition of Mn(2+)-activated adhesion of mouse TK-1 T cells to mouse MAdCAM-1 at 25 uM incubated for 1 hr by cell adhesion assay. In outline:
as §1

Activity calls are given as the source filed them. The rule behind the calls is not given here. *1 amine or outer side, *2 acyl side, *3 side chain or, on linkers, in order; H or OH if unused. Where a SMILES comes first, the peptide text is derived from it. [ ]: non-standard residue; d: D form. The star is where a group is joined. X7 = O=C([C@H](Cc1ccc(-c2cccc([N+](=O)[O-])c2)cc1)N[*:1])[*:2]; Phe(4-(2-MeO-Ph)) = COc1ccccc1-c1ccc(C[C@H](N)C(=O)O)cc1; X3 = COc1cccc(OC)c1-c1ccc(C[C@H](N[*:1])C(=O)[*:2])cc1; X6 = COc1ccc(-c2ccc(C[C@H](N[*:1])C(=O)[*:2])cc2)cc1OC; X5 = N#Cc1ccc(-c2ccc(C[C@H](N[*:1])C(=O)[*:2])cc2)cc1; Bip(4'-Me) = Cc1ccc(-c2ccc(C[C@H](N)C(=O)O)cc2)cc1; X4 = O=C([C@H](Cc1ccc(C2=CCCCC2)cc1)N[*:1])[*:2]; Biotin = O=C1N[C@H]2[C@H](CS[C@H]2CCCCC(=O)*)N1; X1 = O=C([C@H](Cc1ccc(C2CCCCC2)cc1)N[*:1])[*:2]

The term inhibition denotes the share of the control response that was lost under treatment.

Turning to `N=C(N)NCCC[C@H](NC(=O)[C@H](CCCNC(=N)N)NC(=O)[C@H](CC(=O)O)NC(=O)[C@H](Cc1ccc(O)cc1)NC(=O)[C@@H](CCCNC(=N)N)NC(=O)[C@@H](CCCNC(=N)N)NC(=O)[C@@H](CCCNC(=N)N)NC(=O)[C@@H](CCCNC(=N)N)NC(=O)[C@@H](CCCNC(=N)N)NC(=O)[C@@H](CCCNC(=N)N)NC(=O)[C@@H](CCCNC(=N)N)NC(=O)[C@@H](CCCNC(=N)N)NC(=O)[C@@H](CCCNC(=N)N)NC(=O)CCCC[C@@H]1SC[C@@H]2NC(=O)N[C@@H]21)C(=O)N[C@@H](CCC(=O)O)C(=O)N[C@@H](Cc1ccc(O)cc1)C(=O)O`, the inhibition in assay [1] came to 71.3%; in assay [2], 66.4%.

Regarding `N=C(N)NCCC[C@H](NC(=O)CCCC[C@@H]1SC[C@@H]2NC(=O)N[C@@H]21)C(=O)N[C@@H](CCCNC(=N)N)C(=O)N[C@@H](CCCNC(=N)N)C(=O)N[C@@H](CCCNC(=N)N)C(=O)N[C@@H](CCCNC(=N)N)C(=O)N[C@@H](CCCNC(=N)N)C(=O)N[C@@H](CCCNC(=N)N)C(=O)N[C@@H](CCCNC(=N)N)C(=O)N[C@@H](CCC(=O)O)C(=O)N[C@@H](CCCNC(=N)N)C(=O)N[C@@H](Cc1ccc(O)cc1)C(=O)O` (Biotin-RRRRRRRRERY-OH), the figures for the inhibition in assay [1] and in assay [2] were 18.2% and 8.73%, respectively.

In the case of `Cc1ccc(-c2ccc(C[C@H](NC(=O)[C@H](CCCNC(=N)N)NC(=O)[C@H](CCC(=O)O)NC(=O)[C@H](CCCNC(=N)N)NC(=O)[C@H](CCCNC(=N)N)NC(=O)[C@H](CCCNC(=N)N)NC(=O)[C@H](CCCNC(=N)N)NC(=O)[C@H](CCCNC(=N)N)NC(=O)[C@H](CCCNC(=N)N)NC(=O)[C@H](CCCNC(=N)N)NC(=O)[C@H](CCCNC(=N)N)NC(=O)CCCC[C@@H]3SC[C@@H]4NC(=O)N[C@@H]43)C(=O)O)cc2)cc1` (Biotin-RRRRRRRRER[Bip(4'-Me)]-OH), the inhibition in assay [1] is 57.3%; in assay [2] it was 47.4%.

Regarding `COc1ccccc1-c1ccc(C[C@H](NC(=O)[C@H](CCCNC(=N)N)NC(=O)[C@H](CCC(=O)O)NC(=O)[C@H](CCCNC(=N)N)NC(=O)[C@H](CCCNC(=N)N)NC(=O)[C@H](CCCNC(=N)N)NC(=O)[C@H](CCCNC(=N)N)NC(=O)[C@H](CCCNC(=N)N)NC(=O)[C@H](CCCNC(=N)N)NC(=O)[C@H](CCCNC(=N)N)NC(=O)[C@H](CCCNC(=N)N)NC(=O)CCCC[C@@H]2SC[C@@H]3NC(=O)N[C@@H]32)C(=O)O)cc1` (Biotin-RRRRRRRRER[Phe(4-(2-MeO-Ph))]-OH), the inhibition in assay [1] came to 47.1%; in assay [2], 48.1%.

Take `N=C(N)NCCC[C@H](NC(=O)CCCC[C@@H]1SC[C@@H]2NC(=O)N[C@@H]21)C(=O)N[C@@H](CCCNC(=N)N)C(=O)N[C@@H](CCCNC(=N)N)C(=O)N[C@@H](CCCNC(=N)N)C(=O)N[C@@H](CCCNC(=N)N)C(=O)N[C@@H](CCCNC(=N)N)C(=O)N[C@@H](CCCNC(=N)N)C(=O)N[C@@H](CCCNC(=N)N)C(=O)N[C@@H](CCC(=O)O)C(=O)N[C@@H](CCCNC(=N)N)C(=O)N[C@@H](Cc1ccc(C2CCCCC2)cc1)C(=O)O` (Biotin-RRRRRRRRER[X1]-OH): the inhibition is 64.8% in assay [1] and 71.7% in assay [2]. Also, the inhibition entry in assay [3] is “inactive”. Also, the inhibition result in assay [4] was “Active”.

Consider `COc1cccc(OC)c1-c1ccc(C[C@H](NC(=O)[C@H](CCCNC(=N)N)NC(=O)[C@H](CCC(=O)O)NC(=O)[C@H](CCCNC(=N)N)NC(=O)[C@H](CCCNC(=N)N)NC(=O)[C@H](CCCNC(=N)N)NC(=O)[C@H](CCCNC(=N)N)NC(=O)[C@H](CCCNC(=N)N)NC(=O)[C@H](CCCNC(=N)N)NC(=O)[C@H](CCCNC(=N)N)NC(=O)[C@H](CCCNC(=N)N)NC(=O)CCCC[C@@H]2SC[C@@H]3NC(=O)N[C@@H]32)C(=O)O)cc1` (Biotin-RRRRRRRRER[X3]-OH), for which the inhibition in assay [1] turned out to be 50.9%; in assay [2], 38.3%.

Consider `N=C(N)NCCC[C@H](NC(=O)CCCC[C@@H]1SC[C@@H]2NC(=O)N[C@@H]21)C(=O)N[C@@H](CCCNC(=N)N)C(=O)N[C@@H](CCCNC(=N)N)C(=O)N[C@@H](CCCNC(=N)N)C(=O)N[C@@H](CCCNC(=N)N)C(=O)N[C@@H](CCCNC(=N)N)C(=O)N[C@@H](CCCNC(=N)N)C(=O)N[C@@H](CCCNC(=N)N)C(=O)N[C@@H](CCC(=O)O)C(=O)N[C@@H](CCCNC(=N)N)C(=O)N[C@@H](Cc1ccc(C2=CCCCC2)cc1)C(=O)O` (Biotin-RRRRRRRRER[X4]-OH), for which the figures for the inhibition in assay [1] and in assay [2] were 59.1% and 49.7%, respectively.

Take `N#Cc1ccc(-c2ccc(C[C@H](NC(=O)[C@H](CCCNC(=N)N)NC(=O)[C@H](CCC(=O)O)NC(=O)[C@H](CCCNC(=N)N)NC(=O)[C@H](CCCNC(=N)N)NC(=O)[C@H](CCCNC(=N)N)NC(=O)[C@H](CCCNC(=N)N)NC(=O)[C@H](CCCNC(=N)N)NC(=O)[C@H](CCCNC(=N)N)NC(=O)[C@H](CCCNC(=N)N)NC(=O)[C@H](CCCNC(=N)N)NC(=O)CCCC[C@@H]3SC[C@@H]4NC(=O)N[C@@H]43)C(=O)O)cc2)cc1` (Biotin-RRRRRRRRER[X5]-OH): the inhibition in assay [1] worked out at 57%; in assay [2], 45%.

As to `COc1ccc(-c2ccc(C[C@H](NC(=O)[C@H](CCCNC(=N)N)NC(=O)[C@H](CCC(=O)O)NC(=O)[C@H](CCCNC(=N)N)NC(=O)[C@H](CCCNC(=N)N)NC(=O)[C@H](CCCNC(=N)N)NC(=O)[C@H](CCCNC(=N)N)NC(=O)[C@H](CCCNC(=N)N)NC(=O)[C@H](CCCNC(=N)N)NC(=O)[C@H](CCCNC(=N)N)NC(=O)[C@H](CCCNC(=N)N)NC(=O)CCCC[C@@H]3SC[C@@H]4NC(=O)N[C@@H]43)C(=O)O)cc2)cc1OC` (Biotin-RRRRRRRRER[X6]-OH), the inhibition in assay [1] was found to be 50.1%; in assay [2], 37.9%.

For `N=C(N)NCCC[C@H](NC(=O)CCCC[C@@H]1SC[C@@H]2NC(=O)N[C@@H]21)C(=O)N[C@@H](CCCNC(=N)N)C(=O)N[C@@H](CCCNC(=N)N)C(=O)N[C@@H](CCCNC(=N)N)C(=O)N[C@@H](CCCNC(=N)N)C(=O)N[C@@H](CCCNC(=N)N)C(=O)N[C@@H](CCCNC(=N)N)C(=O)N[C@@H](CCCNC(=N)N)C(=O)N[C@@H](CCC(=O)O)C(=O)N[C@@H](CCCNC(=N)N)C(=O)N[C@@H](Cc1ccc(-c2cccc([N+](=O)[O-])c2)cc1)C(=O)O` (Biotin-RRRRRRRRER[X7]-OH), the inhibition in assay [1] came to 60.3%; in assay [2], 50.5%.

Source of the values: ChEMBL document CHEMBL2069235, “Synthesis and biological evaluation of tyrosine modified analogues of the α4β7 integrin inhibitor biotin-R₈ERY” (Bioorg Med Chem, 2012).
